In general, IC50 refers to the point on the concentration scale where inhibition reaches its midpoint.

22 molecules from ChEMBL document CHEMBL1127678, “Dianilinophthalimides: potent and selective, ATP-competitive inhibitors of the EGF-receptor protein tyrosine kinase” (J Med Chem, 1994) can be followed below.

The target in experiment [1] is Tyrosine-protein kinase ABL (Homo sapiens, UniProt P00519+P42684). Kind of experiment: Inhibitory activity against v-abl tyrosine kinase. It is filed as protein assay.
Experiment [2] concerns the target cAMP-dependent protein kinase alpha-catalytic subunit (Oryctolagus cuniculus, UniProt Q95J97). Description: Inhibitory activity was determined against protein kinase A (PKA) of rabbit. The method, boiled down:
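PKA from rabbit muscle, kemptide (0.1 mg/mL) as substrate; compounds in DMSO (1% final).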

For experiment [3], the target named is Proto-oncogene tyrosine-protein kinase Src (Homo sapiens, UniProt P12931). Description: Inhibitory activity against c-src tyrosine kinase.
Proto-oncogene tyrosine-protein kinase Src, sequence (P12931 2-536 limits assumed): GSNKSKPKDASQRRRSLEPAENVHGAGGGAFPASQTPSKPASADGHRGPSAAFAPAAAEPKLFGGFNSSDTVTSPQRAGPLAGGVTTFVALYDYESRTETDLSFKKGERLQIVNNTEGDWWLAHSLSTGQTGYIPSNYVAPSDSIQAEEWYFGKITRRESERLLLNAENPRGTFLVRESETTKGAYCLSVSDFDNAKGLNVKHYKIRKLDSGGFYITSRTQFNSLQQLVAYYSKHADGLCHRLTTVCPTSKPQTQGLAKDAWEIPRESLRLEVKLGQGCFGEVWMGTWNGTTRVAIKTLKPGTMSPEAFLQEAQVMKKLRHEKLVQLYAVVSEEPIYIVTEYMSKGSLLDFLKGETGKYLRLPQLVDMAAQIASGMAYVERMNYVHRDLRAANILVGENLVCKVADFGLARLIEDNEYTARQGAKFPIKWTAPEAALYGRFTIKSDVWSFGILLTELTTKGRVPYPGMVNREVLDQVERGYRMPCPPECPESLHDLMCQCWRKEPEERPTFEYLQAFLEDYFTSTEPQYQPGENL
The target of a further experiment is Protein kinase C (PKC). Description: Inhibitory activity was determined against protein kinase C (PKC) from porcine brain. Also on record: species or system Sus scrofa.
The target in experiment [4] is Epidermal growth factor receptor (Homo sapiens, UniProt P00533). Kind of experiment: Inhibitory activity against recombinant tyrosine kinase EGF-R (EGF-R ICD).
Epidermal growth factor receptor, sequence (P00533 whole entry): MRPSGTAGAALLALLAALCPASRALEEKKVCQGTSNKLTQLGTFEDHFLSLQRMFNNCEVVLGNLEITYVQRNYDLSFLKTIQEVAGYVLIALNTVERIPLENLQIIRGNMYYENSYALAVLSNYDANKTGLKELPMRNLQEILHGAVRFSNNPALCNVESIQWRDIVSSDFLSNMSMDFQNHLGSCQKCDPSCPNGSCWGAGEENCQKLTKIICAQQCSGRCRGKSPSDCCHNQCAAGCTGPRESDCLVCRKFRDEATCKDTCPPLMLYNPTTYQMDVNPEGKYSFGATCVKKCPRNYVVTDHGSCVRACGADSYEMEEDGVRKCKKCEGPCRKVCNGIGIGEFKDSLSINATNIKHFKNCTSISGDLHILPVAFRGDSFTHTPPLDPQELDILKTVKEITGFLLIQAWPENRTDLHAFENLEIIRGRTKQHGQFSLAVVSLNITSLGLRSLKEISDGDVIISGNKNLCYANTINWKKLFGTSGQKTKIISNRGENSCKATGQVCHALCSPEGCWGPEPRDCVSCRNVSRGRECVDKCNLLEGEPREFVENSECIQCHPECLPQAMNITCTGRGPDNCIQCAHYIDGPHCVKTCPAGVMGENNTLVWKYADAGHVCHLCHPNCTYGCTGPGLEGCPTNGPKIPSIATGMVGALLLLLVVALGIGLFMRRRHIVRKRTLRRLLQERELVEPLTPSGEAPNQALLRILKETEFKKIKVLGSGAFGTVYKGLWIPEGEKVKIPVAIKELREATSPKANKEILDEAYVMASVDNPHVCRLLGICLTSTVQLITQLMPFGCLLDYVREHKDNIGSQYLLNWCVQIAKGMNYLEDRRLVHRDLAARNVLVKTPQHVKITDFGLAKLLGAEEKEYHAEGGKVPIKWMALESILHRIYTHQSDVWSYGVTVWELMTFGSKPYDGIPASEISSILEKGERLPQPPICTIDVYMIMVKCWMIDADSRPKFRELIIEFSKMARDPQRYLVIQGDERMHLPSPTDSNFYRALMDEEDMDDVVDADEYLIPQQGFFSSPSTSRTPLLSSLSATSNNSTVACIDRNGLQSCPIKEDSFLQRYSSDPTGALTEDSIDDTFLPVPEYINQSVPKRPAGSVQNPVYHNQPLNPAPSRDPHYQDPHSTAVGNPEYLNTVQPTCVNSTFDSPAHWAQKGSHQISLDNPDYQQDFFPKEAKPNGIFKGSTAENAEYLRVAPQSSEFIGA
In experiment [5] the target is T1, Platelet-derived growth factor receptor (Mus musculus, UniProt P05622+P26618). Description: (§1) Inhibition of PDGF-dependent autophosphorylation of PDGF-R in mouse BALB/c3T3 cells. The format is functional, cell-based.
Experiment [6] is described as follows: Inhibition of BALB/MK mouse epidermal keratinocyte proliferation. It is filed as functional. In short, it runs like this: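 Mouse BALB/MK keratinocytes (EGF-dependent; kept in calcium-free DMEM/HAM's F12 1:1 with 5% FCS and EGF 5 ng/mL), 10^4 cells/well, seeded and incubated overnight. Serial dilutions added in DMSO (1% final), then 5-day incubation. Cell number by methylene blue staining.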

In experiment [7] the target is T1, Platelet-derived growth factor receptor. The description is as §1. The format is functional, cell-based. In short, it runs like this: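 Confluent BALB/c 3T3 cells (collagen-coated wells, 3–5 days, no medium change) in DMEM with 1 mg/mL BSA; serially diluted compound for 2 h, then PDGF 50 ng/mL for 10 min. Cells were methanol-fixed, and phosphotyrosine was detected by ELISA (anti-pTyr 4G10, ABC-AP, p-nitrophenyl phosphate, 405 nm).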
The source holds these as a separate data set.

SMILES strings stand for the structures.

Turning to `O=C1NC(=O)c2cc3c(cc21)N(c1ccccc1)CCN3c1ccccc1`, the half-maximal inhibitory concentration (IC50) was above 50 µM in experiment [1], above 500 µM in experiment [2], above 50 µM in experiment [3] and 270 µM at Protein kinase C (PKC).
With `O=C1NC(=O)c2cc(NC3CCCCC3)c(NC3CCCCC3)cc21`, the IC50 is above 50 µM in experiment [4]; above 50 µM in experiment [1]; above 500 µM in experiment [2]; above 50 µM in experiment [3]; above 100 µM on Protein kinase C (PKC).
Regarding `O=C1NC(=O)c2cc(Nc3ccc(O)cc3)c(Nc3ccc(O)cc3)cc21`, the IC50 in experiment [1] was 12 µM; in experiment [2], above 500 µM; in experiment [3] it was 8 µM; against Protein kinase C (PKC), 75 µM.
Consider `N#Cc1ccc(Nc2cc3c(cc2Nc2ccc(C#N)cc2)C(=O)NC3=O)cc1`, for which the half-maximal inhibitory concentration (IC50) in experiment [2] is above 500 µM; against Protein kinase C (PKC), above 100 µM.
With `CN(c1ccccc1)c1cc2c(cc1N(C)c1ccccc1)C(=O)NC2=O`, the half-maximal inhibitory concentration (IC50) in experiment [1] is above 50 µM; in experiment [2], above 500 µM; in experiment [3], above 100 µM; against Protein kinase C (PKC) it was above 500 µM.
Consider `CC(=O)N(c1ccccc1)c1cc2c(cc1Nc1ccccc1)C(=O)NC2=O`, for which the 50% inhibitory concentration (IC50) was above 100 µM in experiment [5], above 500 µM in experiment [2] and above 100 µM at Protein kinase C (PKC).
On to `COc1ccc(Nc2cc3c(cc2Nc2ccc(OC)cc2)C(=O)NC3=O)cc1`, for which the IC50 is above 100 µM in experiment [5], above 50 µM in experiment [1], above 500 µM in experiment [2] and 460 µM on Protein kinase C (PKC).
For the molecule `CN(c1ccccc1)c1cc2c(cc1Nc1ccccc1)C(=O)NC2=O`, the IC50 is above 50 µM in experiment [1], above 500 µM in experiment [2], 1 µM in experiment [3] and above 500 µM against Protein kinase C (PKC).
On to `Cc1ccc(Nc2cc3c(cc2Nc2ccc(C)cc2)C(=O)NC3=O)cc1`, for which the half-maximal inhibitory concentration (IC50) in experiment [5] was above 100 µM; in experiment [1] it was above 100 µM; in experiment [2] it was above 500 µM; in experiment [3], above 100 µM; against Protein kinase C (PKC) it was above 100 µM.
Consider `O=C1NC(=O)c2cc(Nc3ccc(-c4ccccc4)cc3)c(Nc3ccc(-c4ccccc4)cc3)cc21`, for which the results for the IC50 (in experiment [5]; in experiment [2]; against Protein kinase C (PKC)) were above 100 µM, above 500 µM and above 500 µM, respectively.
Consider `O=C1c2cc(Nc3ccccc3)c(Nc3ccccc3)cc2C(=O)N1c1ccccc1`, for which the IC50 in experiment [6] was above 50 µM; in experiment [5], above 100 µM; in experiment [2], above 500 µM; on Protein kinase C (PKC), above 100 µM.
For `CN1C(=O)c2cc(Nc3ccccc3)c(Nc3ccccc3)cc2C1=O`, the half-maximal inhibitory concentration (IC50) in experiment [5] is above 100 µM; in experiment [2], above 500 µM; against Protein kinase C (PKC), above 100 µM.
In the case of `COC(=O)c1cc(Nc2ccc(F)cc2)c(Nc2ccc(F)cc2)cc1C(=O)OC`, the IC50 (in experiment [2]; against Protein kinase C (PKC)) was above 500 µM each time.
As to `COc1ccc(Nc2cc3c(cc2Nc2ccccc2)C(=O)NC3=O)cc1`, the IC50 is above 100 µM in experiment [5]; above 100 µM in experiment [1]; above 500 µM in experiment [2]; 64 µM in experiment [3]; above 100 µM on Protein kinase C (PKC).
Regarding `O=C1NC(=O)c2cc(Nc3ccc(I)cc3)c(Nc3ccc(I)cc3)cc21`, the IC50 (in experiment [2]; against Protein kinase C (PKC)) was above 500 µM each time.
On to `COC(=O)c1cc(Nc2ccccc2)c(Nc2ccccc2)cc1C(=O)OC`, for which the IC50 (in experiment [2]; on Protein kinase C (PKC)) was above 500 µM throughout.
Turning to `CCN(CC)c1ccc(Nc2cc3c(cc2Nc2ccc(N(CC)CC)cc2)C(=O)NC3=O)cc1`, the IC50 is above 50 µM in experiment [1], above 500 µM in experiment [2], above 100 µM in experiment [3] and above 500 µM against Protein kinase C (PKC).
For `O=C1NC(=O)c2cc(Sc3ccccc3)c(Sc3ccccc3)cc21`, the 50% inhibitory concentration (IC50) was above 500 µM in experiment [2] and above 50 µM against Protein kinase C (PKC).
Consider `O=C1NC(=O)c2cc(Nc3ccc(F)cc3)c(Nc3ccc(F)cc3)cc21` [CGP-53353], for which the IC50 in experiment [5] is 100 µM; in experiment [1], above 50 µM; in experiment [2], above 500 µM; in experiment [3], 50 µM; against Protein kinase C (PKC), 32 µM.
Regarding `O=C1NC(=O)c2cc(Nc3ccccc3)c(Nc3ccccc3)cc21` [DAPH], the IC50 in experiment [7] is 100 µM; in experiment [1] it was above 50 µM; in experiment [2], above 500 µM; in experiment [3], 16 µM; against Protein kinase C (PKC), 80 µM.
For `O=C1NC(=O)C(c2c[nH]c3ccccc23)=C1c1c[nH]c2ccccc12` [RO-316233], the values for the IC50 (in experiment [1]; at Protein kinase C (PKC)) were 20 µM and 0.19 µM, respectively.
`O=C1NC(=O)c2c1c1c3ccccc3[nH]c1c1[nH]c3ccccc3c21` [STAUROSPORINE AGLYCON] gave an IC50 in experiment [2] above 10 µM.
